Data reported in ChEMBL document CHEMBL1156920, “Structural analogues of schweinfurthin F: probing the steric, electronic, and hydrophobic properties of the D-ring substructure” (Bioorg Med Chem, 2010).
pEC50: −log10 of the molar value.

Key:
LOX IMVI = test: Growth inhibition of human LOXIMVI cells; type: functional
NCI-H322M = test: Growth inhibition of human NCI-H322M cells; type: functional
UACC-257 = test: Growth inhibition of human UACC257 cells; type: functional
M14 = test: Growth inhibition of human M14 cells; type: functional
EKVX = test: Growth inhibition of human EKVX cells; type: functional
CAKI-1 = test: Growth inhibition of human Caki1 cells; type: functional
HCT-15 = test: Growth inhibition of human HCT15 cells; type: functional
SF-268 = test: Growth inhibition of human SF268 cells; type: functional
DU-145 = test: Growth inhibition of human DU145 cells; type: functional
SK-MEL-2 = test: Growth inhibition of human SK-MEL-2 cells; type: functional
TK-10 = test: Growth inhibition of human TK10 cells; type: functional
OVCAR-3 = test: Growth inhibition of human OVCAR-3 cells; type: functional
A549 = test: Cytotoxicity against human A549 cells after 44 hrs by MTT assay; type: functional, cell-based; conditions: A549, 44 h
Outline: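 SF-295 cells cultured in RPMI 1640 and A549 cells in F-12, each with 10% FBS, penicillin–streptomycin, amphotericin B and L-glutamine, at 37 °C in 5% CO2. Cells were grown to 60% confluency, then treated for 44 h. Medium was replaced with medium containing 0.06 mg/mL MTT (phenol red-free RPMI for SF-295) for 4 h. Acid/Triton/isopropanol stop solution was added, plates incubated overnight at 37 °C, OD read at 540 and 650 nm, and EC50 calculated.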

K562 = test: Growth inhibition of human K562 cells; type: functional
NCI-H226 = test: Growth inhibition of human NCI-H226 cells; type: functional
COLO 205 = test: Growth inhibition of human COLO205 cells; type: functional
UO-31 = test: Growth inhibition of human UO31 cells; type: functional
HCT-116 = test: Growth inhibition of human HCT116 cells; type: functional
MDA-MB-435 = test: Growth inhibition of human MDA-MB-435 cells; type: functional
OVCAR-5 = test: Growth inhibition of human OVCAR5 cells; type: functional
SF-295 = test: Growth inhibition of human SF295 cells; type: functional
KM12 = test: Growth inhibition of human KM12 cells; type: functional
U-251 = test: Growth inhibition of human U251 cells; type: functional
SR = test: Growth inhibition of human SR cells; type: functional
SNB-75 = test: Growth inhibition of human SNB75 cells; type: functional
[1] = Growth inhibition of human […] cells; type: functional
ACHN = test: Growth inhibition of human ACHN cells; type: functional
CCRF-CEM = test: Growth inhibition of human CCRF-CEM cells; type: functional
SF-539 = test: Growth inhibition of human SF539 cells; type: functional
Malme-3M = test: Growth inhibition of human MALME-3M cells; type: functional
PC-3 = test: Growth inhibition of human PC3 cells; type: functional
[2] = Cytotoxicity against human NCI60 cells; type: functional
SK-OV-3 = test: Growth inhibition of human SKOV3 cells; type: functional
MCF7 = test: Growth inhibition of human MCF7 cells; type: functional
NCI-H522 = test: Growth inhibition of human NCI-H522 cells; type: functional
786-0 = test: Growth inhibition of human 786-0 cells; type: functional
UACC-62 = test: Growth inhibition of human UACC62 cells; type: functional
HOP-92 = test: Growth inhibition of human HOP92 cells; type: functional
MDA-MB-231 = test: Growth inhibition of human MDA-MB-231 cells; type: functional
SN12C = test: Growth inhibition of human SN12C cells; type: functional
MOLT-4 = test: Growth inhibition of human MOLT4 cells; type: functional
IGROV-1 = test: Growth inhibition of human IGROV1 cells; type: functional
[3] = read-out: pLC50 (the source's name) (converted)

## COc1cc(/C=C/c2cc(O)c(CCC(C)C)c(O)c2)cc2c1O[C@]1(C)CC[C@@H](O)C(C)(C)[C@H]1C2
LOX IMVI
  GI50: 0.0708 µM
  LC50: 5.89 µM
LOX IMVI; read-out: pTGI (converted)
  TGI: 1.78 µM
NCI-H322M
  GI50: 0.933 µM
NCI-H322M; read-out: pTGI (converted)
  TGI: 28.8 µM
UACC-257
  GI50: 3.39 µM
  LC50: 64.6 µM
UACC-257; read-out: pTGI (converted)
  TGI: 21.9 µM
M14
  GI50: 0.245 µM
M14; [3]
  CC50: 30.9 µM
M14; read-out: pTGI (converted)
  TGI: 0.24 µM
EKVX
  GI50: 0.447 µM
  LC50: > 100 µM
EKVX; read-out: pTGI (converted)
  TGI: 17.4 µM
CAKI-1
  GI50: 0.0708 µM
  LC50: > 100 µM
CAKI-1; read-out: pTGI (converted)
  TGI: 17.8 µM
HCT-15
  GI50: 0.182 µM
  LC50: 26.3 µM
HCT-15; read-out: pTGI (converted)
  TGI: 2.88 µM
SF-268
  GI50: 0.214 µM
  LC50: 39.8 µM
SF-268; read-out: pTGI (converted)
  TGI: 11.5 µM
DU-145
  GI50: 0.24 µM
  LC50: 37.2 µM
DU-145; read-out: pTGI (converted)
  TGI: 14.1 µM
SK-MEL-2
  GI50: 4.47 µM
SK-MEL-2; read-out: pTGI (converted)
  TGI: 33.1 µM
TK-10
  GI50: 6.31 µM
  LC50: 74.1 µM
TK-10; read-out: pTGI (converted)
  TGI: 25.1 µM
OVCAR-3
  GI50: 0.417 µM
  LC50 (50% lethal concentration): 56.2 µM
OVCAR-3; read-out: pTGI (converted)
  TGI: 14.1 µM
A549
  pEC50: 5.38
K562
  GI50: 1.17 µM
K562; [3]
  CC50: > 100 µM
K562; read-out: pTGI (converted)
  TGI: > 100 µM
NCI-H226
  GI50: 0.692 µM
  LC50: > 100 µM
NCI-H226; read-out: pTGI (converted)
  TGI: 3.55 µM
COLO 205
  GI50: 0.891 µM
  LC50: > 100 µM
COLO 205; read-out: pTGI (converted)
  TGI: 12.3 µM
UO-31
  GI50: 0.0468 µM
UO-31; [3]
  CC50: 74.1 µM
UO-31; read-out: pTGI (converted)
  TGI: 2.4 µM
HCT-116
  GI50: 0.0468 µM
HCT-116; [3]
  CC50: 47.9 µM
HCT-116; read-out: pTGI (converted)
  TGI: 8.13 µM
MDA-MB-435
  GI50: 0.501 µM
  LC50: > 100 µM
MDA-MB-435; read-out: pTGI (converted)
  TGI: 24 µM
OVCAR-5
  GI50: 10.7 µM
  LC50 (lethal concentration, 50% cell kill): 69.2 µM
OVCAR-5; read-out: pTGI (converted)
  TGI: 26.9 µM
SF-295
  GI50: 0.0331 µM
  LC50: 66.1 µM
SF-295; read-out: pTGI (converted)
  TGI: 1.35 µM
KM12
  GI50: 0.275 µM
  LC50: 28.8 µM
KM12; read-out: pTGI (converted)
  TGI: 5.25 µM
U-251
  GI50: 0.0631 µM
  LC50: 37.2 µM
U-251; read-out: pTGI (converted)
  TGI: 12.9 µM
SR
  GI50: 0.0891 µM
  LC50: > 100 µM
SR; read-out: pTGI (converted)
  TGI: 10.5 µM
SNB-75
  GI50: 0.0603 µM
  LC50: 39.8 µM
SNB-75; read-out: pTGI (converted)
  TGI: 11.2 µM
[1]
  GI50: 0.0174 µM
  LC50: > 100 µM
ACHN
  GI50: 0.309 µM
ACHN; [3]
  CC50: 43.7 µM
ACHN; read-out: pTGI (converted)
  TGI: 15.8 µM
CCRF-CEM
  GI50: 0.148 µM
CCRF-CEM; [3]
  CC50: > 100 µM
CCRF-CEM; read-out: pTGI (converted)
  TGI: 18.6 µM
SF-539
  GI50: 0.0288 µM
  LC50: 2.69 µM
SF-539; read-out: pTGI (converted)
  TGI: 0.295 µM
Malme-3M
  GI50: 1.41 µM
  LC50: 63.1 µM
Malme-3M; read-out: pTGI (converted)
  TGI: 12.3 µM
PC-3
  GI50: 0.178 µM
PC-3; [3]
  CC50: > 100 µM
PC-3; read-out: pTGI (converted)
  TGI: 32.4 µM
[2]
  GI50: 0.29 µM
SK-OV-3
  GI50: 11.5 µM
  LC50: > 100 µM
SK-OV-3; read-out: pTGI (converted)
  TGI: 97.7 µM
MCF7
  GI50: 0.0427 µM
MCF7; [3]
  CC50: > 100 µM
MCF7; read-out: pTGI (converted)
  TGI: 2.4 µM
NCI-H522
  GI50: 1.32 µM
  LC50 (50% lethal concentration): > 100 µM
NCI-H522; read-out: pTGI (converted)
  TGI: 24 µM
786-0
  GI50: 0.0102 µM
  LC50: 2.88 µM
786-0; read-out: pTGI (converted)
  TGI: 0.0537 µM
UACC-62
  GI50: 0.195 µM
UACC-62; [3]
  CC50: 32.4 µM
UACC-62; read-out: pTGI (converted)
  TGI: 7.08 µM
HOP-92
  GI50: 1.51 µM
  LC50: > 100 µM
HOP-92; read-out: pTGI (converted)
  TGI: 24 µM
MDA-MB-231
  GI50: 1.74 µM
  LC50: 39.8 µM
MDA-MB-231; read-out: pTGI (converted)
  TGI: 11 µM
SN12C
  GI50: 0.741 µM
  LC50: > 100 µM
SN12C; read-out: pTGI (converted)
  TGI: 36.3 µM
MOLT-4
  GI50: 0.0457 µM
  LC50: > 100 µM
MOLT-4; read-out: pTGI (converted)
  TGI: 18.6 µM
IGROV-1
  GI50: 0.513 µM
  LC50: > 100 µM
IGROV-1; read-out: pTGI (converted)
  TGI: 46.8 µM
